Assay results taken from ChEMBL document CHEMBL1773034 (J Nat Prod, 2011).
pIC50: −log10 of the molar value. Activity calls are given as the source filed them. The calls are words filed in the database; no cut-off is given here.

Columns and labels:
[1] = Selectivity ratio of IC50 for human recombinant COX2 to IC50 for ram seminal vesicle COX1; type: tissue-based
Method in brief: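 Enzymes were human recombinant COX-2 (0.5 unit/reaction) and ram seminal vesicle COX-1 (1 unit/reaction), in 0.1 M Tris/HCl pH 8.0 with 5 μM hematin, 18 mM L-epinephrine, 50 μM EDTA. Compound in DMSO was preincubated 5 min at room temperature, then arachidonic acid was added for 20 min at 37 °C. PGE2 was read by competitive EIA at 405 nm. IC50 came from regression on ≥3 concentrations, with four independent experiments. Selectivity was taken as the COX-2/COX-1 IC50 ratio.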

THP-1 [2] = assay: Antiinflammatory activity against human THP1 cells of assessed as inhibition of LPS-induced TNFalpha protein synthesis at 10 uM pretreated for 1 hr before LPS challenge measured after 2 to 10 hrs relative to control; type: functional
THP-1 [3] = assay: Antiinflammatory activity against human THP1 cells of assessed as inhibition of LPS-induced COX-2 gene expression at 10 uM pretreated for 1 hr before LPS challenge measured after 4 hrs by RT-qPCR; type: functional, cell-based
Method in brief: (§1)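 THP-1 monocytes, PMA-differentiated to macrophages, pretreated 1 h with compound in DMSO (0.1% final), then stimulated with 1 μg/mL LPS. Cells lysed in wells at 2, 4, 6 and 10 h post-LPS; TaqMan two-step RT-qPCR, ROX-normalized, ΔΔCT with unstimulated control set to 1. Means ± SE, three independent experiments.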

THP-1 [4] = assay: Antiinflammatory activity against human THP1 cells assessed as inhibition of LPS-induced ZFP36 gene expression at 10 uM pretreated for 1 hr before LPS challenge measured after 2 hrs by RT-qPCR relative to control; type: functional; method in brief: as §1
THP-1 [5] = assay: Antiinflammatory activity against human THP1 cells assessed as inhibition of LPS-induced NFKB p65 subunit translocation to nucleus at 10 uM pretreated for 1 hr before LPS challenge relative to control; type: functional
Method in brief: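 PMA-differentiated THP-1 macrophages pretreated 1 h (0.1% DMSO vehicle), then 1 μg/mL E. coli 0111:B4 LPS; harvested 1 h after LPS by trypsinization/scraping. Cytoplasmic and nuclear fractions separated; p65 quantified in each by transcription-factor ELISA-type kit, cytoplasm/nuclear ratio calculated. Means ± SE, three independent experiments, three measurements each.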

[6] = molecular target: T1, Prostaglandin G/H synthase 2 (Homo sapiens, UniProt P35354); assay: Inhibition of human recombinant COX-2 assessed as PGE2 production from arachidonic acid after 20 mins enzyme immunoassay
T1 sequence (P35354 whole entry): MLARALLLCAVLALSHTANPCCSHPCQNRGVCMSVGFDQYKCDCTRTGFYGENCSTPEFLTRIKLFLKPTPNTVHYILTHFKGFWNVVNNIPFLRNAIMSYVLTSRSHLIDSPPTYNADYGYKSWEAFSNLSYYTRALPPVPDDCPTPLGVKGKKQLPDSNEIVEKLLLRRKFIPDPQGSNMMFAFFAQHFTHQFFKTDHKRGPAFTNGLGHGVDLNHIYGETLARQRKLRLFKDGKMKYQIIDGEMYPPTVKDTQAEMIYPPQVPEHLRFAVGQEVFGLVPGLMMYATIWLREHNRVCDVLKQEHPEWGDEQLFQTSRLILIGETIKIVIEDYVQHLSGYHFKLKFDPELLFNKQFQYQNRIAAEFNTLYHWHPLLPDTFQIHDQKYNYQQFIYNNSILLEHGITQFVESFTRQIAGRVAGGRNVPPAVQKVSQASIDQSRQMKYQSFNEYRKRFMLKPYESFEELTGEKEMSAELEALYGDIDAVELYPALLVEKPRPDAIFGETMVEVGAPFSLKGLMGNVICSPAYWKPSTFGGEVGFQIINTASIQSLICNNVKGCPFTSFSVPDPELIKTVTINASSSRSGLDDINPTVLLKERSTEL

THP-1 [7] = assay: Antiinflammatory activity against human THP1 cells of assessed as inhibition of LPS-induced TNFalpha gene expression at 10 uM pretreated for 1 hr before LPS challenge measured after 2 to 10 hrs by RT-qPCR; type: functional, cell-based; method in brief: as §1
THP-1 [8] = assay: Antiinflammatory activity against human THP1 cells assessed as increase in LPS-induced ZFP36 gene expression at 10 uM pretreated for 1 hr before LPS challenge measured after 4 hrs by RT-qPCR relative to control
[9] = Cytotoxicity against human THP1 cells after 24 hrs by erythrosin B staining; type: cell-based; details: THP-1 cells, read-out: LD50
Method in brief: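 THP-1 monocytes given five increasing concentrations (1-50 μM for the flavone; 1-100 μM for indomethacin) from DMSO stocks, final DMSO 0.1%, in RPMI 1640 with 10% FBS. Incubated 24 h at 37 C, 5% CO2. Cells were mixed 1:1 with 0.1% erythrosin B in PBS and counted by hemocytometer, with unstained cells taken as viable. LD50 was calculated from dose-response curves.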

THP-1 [10] = assay: Antiinflammatory activity against human THP1 cells of assessed as inhibition of LPS-induced TNFalpha gene expression at 10 uM pretreated for 1 hr before LPS challenge measured after 2 hrs by RT-qPCR relative to control; type: functional; method in brief: as §1
THP-1 [11] = assay: Antiinflammatory activity against human THP1 cells of assessed as inhibition of LPS-induced TNFalpha protein synthesis at 10 uM pretreated for 1 hr before LPS challenge measured after 2 to 10 hrs; type: functional, cell-based
RAW264.7 [12] = assay: Antiinflammatory activity against mouse RAW264.7 cells assessed as iNOS gene expression; type: functional, cell-based
RAW264.7 [13] = assay: Antiinflammatory activity against mouse RAW264.7 cells assessed as nitric oxide production; type: functional, cell-based
[14] = molecular target: T2, Prostaglandin G/H synthase 1 (Ovis aries, UniProt P05979); assay: Inhibition of ram seminal vesicle COX-1 assessed as PGE2 production from arachidonic acid after 20 mins enzyme immunoassay; type: tissue-based
T2 sequence (P05979 whole entry): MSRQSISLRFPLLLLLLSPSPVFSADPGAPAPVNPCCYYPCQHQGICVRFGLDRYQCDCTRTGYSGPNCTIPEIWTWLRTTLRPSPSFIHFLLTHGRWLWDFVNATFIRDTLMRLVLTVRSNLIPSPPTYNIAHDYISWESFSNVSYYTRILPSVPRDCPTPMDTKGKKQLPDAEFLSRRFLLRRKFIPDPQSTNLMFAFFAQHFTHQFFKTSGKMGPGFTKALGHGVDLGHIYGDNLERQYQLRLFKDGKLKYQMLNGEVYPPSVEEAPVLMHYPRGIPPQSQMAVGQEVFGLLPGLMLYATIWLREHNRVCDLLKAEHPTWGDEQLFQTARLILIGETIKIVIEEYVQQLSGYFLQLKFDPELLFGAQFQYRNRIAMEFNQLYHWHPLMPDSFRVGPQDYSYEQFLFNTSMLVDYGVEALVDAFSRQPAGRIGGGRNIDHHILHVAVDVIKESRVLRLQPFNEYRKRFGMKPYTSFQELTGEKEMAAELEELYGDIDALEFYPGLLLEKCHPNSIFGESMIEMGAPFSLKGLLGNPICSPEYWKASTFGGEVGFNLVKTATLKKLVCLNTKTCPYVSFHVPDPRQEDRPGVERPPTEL

| Compound | Ratio IC50 [1] | Ratio (THP-1 [2]) | Activity (THP-1 [3]) | fold change (FC) (THP-1 [4]) | fold change (FC) (THP-1 [5]) | pIC50 [6] | Activity (THP-1 [7]) | Ratio (THP-1 [8]) | CC50 at 24 h [9] [µM] | Ratio (THP-1 [10]) | Activity (THP-1 [11]) | Activity (RAW264.7 [12]) | Activity (RAW264.7 [13]) | pIC50 [14] | Activity (THP-1 [4]) | Activity (THP-1 [5]) |
| --- | --- | --- | --- | --- | --- | --- | --- | --- | --- | --- | --- | --- | --- | --- | --- | --- |
| CC(C)=CCc1c(-c2ccc(O)cc2O)oc2cc3c(c(O)c2c1=O)C=CC(C)(C)O3 [CUDRAFLAVONE B] | 1.7 | 20 | Active | 5.8 | 3.2 | 5.60 | Active | 2 | 47.6 | 5.8 | Active | Dose-dependent effect | Dose-dependent effect | 5.82 |  |  |
| COc1ccc2c(c1)c(CC(=O)O)c(C)n2C(=O)c1ccc(Cl)cc1 [INDOMETHACIN] |  |  |  |  |  |  | Active |  | > 100 |  |  |  |  |  | Active | Active |
